Converted amounts (≈) assume the structure as drawn.
Key:
[1] = tested on: A549; test: Antiproliferative activity against human A549 cells by […]; assay type: functional; conditions: read-out: ID50 (the source's name)
Summary of the method: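 A549 human lung adenocarcinoma cells grown at 37 °C, 5% CO₂ in RPMI 1640+Opti-MEM (1:1) with 5% FBS, 2 mM glutamine, penicillin/streptomycin. Plated 10⁴ cells/well 24 h before dosing. Exposed 72 h to 0.1–100 µg/ml, ethanol vehicle. Cold 50% TCA fixation at 4 °C for 1 h, 0.4% SRB stain, OD 540 nm. ID₅₀ per experiment, mean ± SD. Triplicates, 3–5 experiments.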

[2] = tested on: HL-60; test: Antiproliferative activity against human HL60 cells by MTT assay; assay type: functional; conditions: read-out: ID50 (the source's name)
Summary of the method: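 HL-60 promyelocytic leukemia cells in suspension in RPMI 1640 with 10% FBS, 2 mM glutamine, 1 mM pyruvate, glucose, antibiotics, 37 °C, 5% CO₂. Plated 10⁴ cells/well 24 h before dosing. Exposed 72 h to 0.1–100 µg/ml, ethanol vehicle. MTT (5 mg/ml stock) added for the last 3–4 h. SDS/DMF lysis for 24 h, OD 570 nm. ID₅₀ mean ± SD. Triplicates, 3–5 experiments.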

| Compound | IC50 [1] | IC50 [2] |
| --- | --- | --- |
| C[C@@H]1CC(=O)C=C2CC[C@@H]([C@@]3(C)CO3)C[C@]21C | 167 µg/mL (≈ 713 µM) | 27.6 µg/mL (≈ 118 µM) |
| C=C(C)[C@@H]1C[C@@H](O)C2=CC(=O)C[C@@H](C)[C@]2(C)C1 | 62.7 µg/mL (≈ 268 µM) | 25.7 µg/mL (≈ 110 µM) |
| C[C@@H]1CC(=O)C=C2[C@H](O)C[C@H]([C@@]3(C)CO3)C[C@]21C | 289 µg/mL (≈ 1150 µM) | 345 µg/mL (≈ 1380 µM) |
| C[C@@H]1CC(=O)C=C2CC[C@](O)(C(C)(O)CO)C[C@]21C (some centres undefined) | 290 µg/mL (≈ 1080 µM) | 25.8 µg/mL (≈ 96.1 µM) |
| C=C(C)[C@@H]1CCC2=CC(=O)C[C@@H](C)[C@]2(C)C1 [NOOTKATONE] | 58.4 µg/mL (≈ 267 µM) | 4.27 µg/mL (≈ 19.6 µM) |

The remaining lines, values ahead:

| IC50 [1] | IC50 [2] | Compound |
| --- | --- | --- |
| 36 µg/mL (≈ 154 µM) | 4.4 µg/mL (≈ 18.8 µM) | C=C(CO)[C@@H]1CCC2=CC(=O)C[C@@H](C)[C@]2(C)C1 |
| 325 µg/mL (≈ 1290 µM) | 284 µg/mL (≈ 1130 µM) | C[C@@H]1CC(=O)C=C2CC[C@@H](C(C)(O)CO)C[C@]21C (some centres undefined) |
